Measurements published in ChEMBL document CHEMBL3868593, “Chlojaponilactone B from Chloranthus japonicus: Suppression of Inflammatory Responses via Inhibition of the NF-κB Signaling Pathway” (J Nat Prod, 2016).
One block for each molecule: values may come before it. Active and inactive are the calls of the source. No cut-off for these calls is given here.

Columns and labels:
[1] = test system: RAW264.7; experiment: Inhibition of NF-kappaB in mouse RAW264.7 cells assessed as reduction in LPS-induced COX2 expression at 1 to 9 uM pretreated for 30 mins followed by LPS stimulation for 12 hrs by Western blot analysis; format: cell-based
In short: (§1)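 Cells 5 × 10^5 per well grown 24 h, serum-starved 12 h, pretreated 30 min, then LPS 500 ng/mL for 12 h. Lysates protein-normalized by BCA, 10% SDS-PAGE, PVDF, anti-iNOS or anti-COX-2 (1:1000) overnight at 4 °C, ECL detection; β-tubulin loading control.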

[2] = test system: Mus musculus; experiment: Antiinflammatory activity in TPA-induced ear edema BALB/c mouse model assessed as reduction in epidermal hyperplasia at 10 mg/ml applied topically pretreated for 30 mins followed by TPA exposure measured after 4 hrs by hematoxylin and eosin staining based light microscopic method; format: functional, tissue-based
In short: (§2)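 Right ear pretreated topically (2.5, 5, 10 mg/mL) 30 min before TPA for 4 h; left ear acetone only; 1% hydrocortisone as positive control. Ears fixed in 4% paraformaldehyde, paraffin-embedded, cut at 4 μm, H&E stained; representative area examined qualitatively by light microscopy at 200×; n = 8 mice per group.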

[3] = test system: RAW264.7; experiment: Inhibition of NF-kappaB in mouse RAW264.7 cells assessed as reduction in LPS-induced IL-6 level pretreated for 30 mins followed by LPS stimulation for 24 hrs by ELISA; format: cell-based
In short: (§3)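 Pretreatment at 0.3, 1, 3 or 9 μM for 30 min, then LPS 500 ng/mL for 24 h; culture supernatant assayed for TNF-α and IL-6 by ELISA kits; means ± SD of three independent experiments.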

[4] = test system: Mus musculus; experiment: Antiinflammatory activity in BALB/c mouse assessed as inhibition of TPA-induced ear edema applied topically pretreated for 30 mins followed by TPA exposure measured after 4 hrs; format: functional
In short: (§4)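 Topical dosing of right ear at 2.5, 5 or 10 mg/mL, 30 min before TPA; left ear given acetone only as solvent control; 1% hydrocortisone as positive control. Mice killed 4 h after TPA, 7 mm central punches taken from both ears and weighed; edema rate (%) = [(weight right − weight left)/weight left] × 100%. n = 8 mice per group.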

[5] = test system: RAW264.7; experiment: Inhibition of NF-kappaB in mouse RAW264.7 cells assessed as reduction in LPS-induced TNF-alpha level pretreated for 30 mins followed by LPS stimulation for 24 hrs by ELISA; format: cell-based; in short: as §3
[6] = test system: Mus musculus; experiment: Antiinflammatory activity in TPA-induced ear edema BALB/c mouse model assessed as reduction in inflammatory cell infilteration at 10 mg/ml applied topically pretreated for 30 mins followed by TPA exposure measured after 4 hrs by hematoxylin and eosin staining based light microscopic method; format: functional, tissue-based; in short: as §2
[7] = test system: RAW264.7; experiment: Inhibition of LPS-induced NF-kappaB (unknown origin) transactivation expressed in mouse RAW264.7 cells pretreated for 30 mins followed by LPS stimulation for 6 hrs by luciferase reporter gene assay; format: cell-based; conditions: Homo sapiens
In short: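 RAW 264.7 line stably carrying NF-κB-driven firefly luciferase, maintained with 500 μg/mL G418; seeded 5 × 10^5 per well, 24 h, pretreated 30 min at 2.5–20 μM, then 500 ng/mL LPS for 6 h; 0.5% DMSO vehicle; 20 μM PDTC positive control. Lysate luminescence read; three independent experiments, means ± SD.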

[8] = test system: Mus musculus; experiment: Antiinflammatory activity in BALB/c mouse assessed as inhibition of TPA-induced ear edema at 10 mg/ml applied topically pretreated for 30 mins followed by TPA exposure measured after 4 hrs; format: functional; in short: as §4
[9] = test system: RAW264.7; experiment: Inhibition of NF-kappaB in mouse RAW264.7 cells assessed as reduction in LPS-induced iNOS protein expression pretreated for 30 mins followed by LPS stimulation for 12 hrs by Western blot analysis; format: cell-based; in short: as §1
[10] = test system: RAW264.7; experiment: Inhibition of NF-kappaB in mouse RAW264.7 cells assessed as reduction in LPS-induced degradation of IkappaB-alpha pretreated for 30 mins followed by LPS stimulation for 1 hr by Western blot analysis; format: cell-based
In short: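 Serum-starved (12 h) cells pretreated 30 min at 2.5, 5 or 10 μM or 0.5% DMSO, then LPS 500 ng/mL for 1 h; Western blot for IκB-α and phospho-IκB-α (1:1000, 4 °C overnight), ECL, β-tubulin loading control; bands quantified from three independent experiments.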

[11] = target: Transcription factor p65 (Mus musculus) (UniProt Q04207); experiment: Inhibition of LPS-induced NF-kappaB p65 subunit translocation into nucleus of mouse RAW264.7 cells at 10 uM pretreated for 30 mins followed by LPS stimulation for 3 hrs by DAPI staining based immunofluorescence assay; format: cell-based
In short: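 Cells at 1 × 10^5/mL plated overnight, pretreated 30 min, then LPS 500 ng/mL for 3 h; fixed in 4% formaldehyde, permeabilized with 1% Triton X-100, blocked in 5% BSA, anti-p65 (1:100) overnight at 4 °C, Alexa 594 secondary, DAPI nuclei. High-content imaging; nuclear minus cytoplasmic fluorescence; three independent experiments.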

[12] = Antiinflammatory activity in mouse RAW264.7 cells assessed as inhibition of LPS-induced NO production pretreated for 30 mins followed by LPS stimulation for 24 hrs by Griess assay; format: functional, cell-based
In short: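 Cells seeded at 5 × 10^4 per well, grown 24 h, pretreated 30 min, then stimulated with 500 ng/mL LPS for 24 h; 0.5% DMSO vehicle in all wells; LPS-only and unstimulated blanks included; L-NIL as positive control. Medium reacted with Griess reagent, absorbance at 540 nm; IC50 reported.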

[13] = test system: Mus musculus; experiment: Antiinflammatory activity in TPA-induced ear edema BALB/c mouse model assessed as reduction in epidermal hyperplasia applied topically pretreated for 30 mins followed by TPA exposure measured after 4 hrs by hematoxylin and eosin staining based light microscopic method; format: functional, tissue-based; in short: as §2
[14] = test system: Mus musculus; experiment: Antiinflammatory activity in TPA-induced ear edema BALB/c mouse model assessed as reduction in inflammatory cell infilteration applied topically pretreated for 30 mins followed by TPA exposure measured after 4 hrs by hematoxylin and eosin staining based light microscopic method; format: functional, tissue-based; in short: as §2
[15] = test system: RAW264.7; experiment: Inhibition of LPS-induced NF-kappaB (unknown origin) transactivation expressed in mouse RAW264.7 cells at 20 uM pretreated for 30 mins followed by LPS stimulation for 6 hrs by luciferase reporter gene assay; format: cell-based; conditions: Homo sapiens
In short: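 RAW 264.7/NF-κB-luc cells (RAW 264.7 stably carrying an NF-κB-driven luciferase reporter), kept in DMEM with 10% FBS, penicillin/streptomycin and 500 μg/mL G418. Seeded at 5 × 10^5 per well for 24 h, then compound for 30 min before LPS 500 ng/mL for 6 h; DMSO 0.5% vehicle, PDTC 20 μM positive control. Firefly luminescence read on lysates; means ± SD of three independent experiments.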

Sequence of Transcription factor p65 (Mus musculus) (Q04207 whole entry): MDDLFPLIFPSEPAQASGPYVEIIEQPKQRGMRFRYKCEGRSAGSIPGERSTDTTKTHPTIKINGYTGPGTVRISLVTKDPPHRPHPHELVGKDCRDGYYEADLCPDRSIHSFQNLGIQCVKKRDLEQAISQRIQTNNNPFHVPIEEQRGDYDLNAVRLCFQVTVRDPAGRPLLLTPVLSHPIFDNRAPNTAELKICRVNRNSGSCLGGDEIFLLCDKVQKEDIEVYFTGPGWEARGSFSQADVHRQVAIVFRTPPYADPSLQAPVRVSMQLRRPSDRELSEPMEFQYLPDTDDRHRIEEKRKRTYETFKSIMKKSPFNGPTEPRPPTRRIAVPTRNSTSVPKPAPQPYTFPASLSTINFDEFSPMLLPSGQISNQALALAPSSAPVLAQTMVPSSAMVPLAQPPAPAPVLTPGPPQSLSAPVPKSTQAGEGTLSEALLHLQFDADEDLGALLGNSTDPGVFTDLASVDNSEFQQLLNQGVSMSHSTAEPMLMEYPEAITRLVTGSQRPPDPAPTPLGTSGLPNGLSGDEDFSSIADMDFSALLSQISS

Compound: C=C1[C@H]2C[C@H]2[C@]2(C)[C@H](O)[C@]3(OC)OC(=O)C(C)=C3C[C@@H]12
IC50 [12]: > 50 µM

Compound: C=C1[C@H]2C[C@H]2[C@]2(C)C[C@@H]3OC(=O)C(C)=C3C[C@@H]12
IC50 [12]: > 50 µM

Compound: C=C1[C@H]2C[C@H]2[C@]2(C)C[C@@H]3OC(=O)C(C)=C3C[C@]12O [SARCANDRALACTONE A]
IC50 [12]: > 50 µM

Compound: C[C@]12CCC(=O)C=C1CC[C@@H]1[C@@H]2[C@@H](O)C[C@@]2(C)[C@H]1CC[C@]2(O)C(=O)CO [HYDROCORTISONE]
inhibition (INH) [4]: 56.33%
Activity [13]: Active
Activity [14]: Active

Compound: S=C(S)N1CCCC1
inhibition [15]: Active

Compound: C=C1[C@H]2C[C@H]2[C@]2(C)C=C3OC(=O)C(C)=C3C[C@@]12O
IC50 [12]: > 50 µM

Compound: CC1=C2CC3=C(CO)[C@H]4C[C@H]4[C@]3(C)C[C@@H]2OC1=O [CHLORAJAPOLIDE C]
IC50 [12]: > 50 µM

Compound: C=C1[C@H]2C[C@H]2[C@]2(C)[C@H](O)[C@@]3(OC)OC(=O)C(C)=C3C[C@@H]12
IC50 [12]: > 50 µM

The remaining molecules from weak to strong by IC50 [12], led by results:

IC50 [12]: 35.4 µM
Compound: C=C1[C@H]2C[C@H]2[C@@]2(C)[C@H]1CC1=C(C)C(=O)O[C@@]1(O)[C@H]2O

IC50 [12]: 33.2 µM
Compound: C=C1[C@H]2C[C@H]2[C@]2(C)C=C3OC(=O)C(C)=C3C[C@@H]12 [CHLORANTHALACTONE A]

IC50 [12]: 7.5 µM
Compound: CC(=N)NCCCC[C@H](N)C(=O)O [L-NIL]

inhibition [11]: Active
IC50 [12]: 1.4 µM
Compound: C=C1[C@H]2C[C@H]2[C@]2(C)C=C3OC(=O)C(C)=C3[C@H](OC(C)=O)[C@@H]12
inhibition [1]: Active
Activity [2]: Active
inhibition [3]: Dose-dependent effect
inhibition [4]: Dose-dependent effect
inhibition [5]: Dose-dependent effect
Activity [6]: Active
inhibition [7]: Dose-dependent effect
inhibition at 10000 µg/mL [8]: 23.5%
inhibition [9]: Dose-dependent effect
inhibition [10]: Dose-dependent effect
